These results are taken from ChEMBL document CHEMBL1150425, “Parallel one-pot synthesis and structure-activity relationship study of symmetric formimidoester disulfides as a novel class of potent non-nucleoside HIV-1 reverse transcriptase inhibitors” (Bioorg Med Chem, 2008).

In series [1] the test system is Human immunodeficiency virus 1. Description: Antiviral activity against HIV1 in MT4 cells assessed as reduction of virus induced cytopathogenicity by MTT method. It is filed as functional, organism-based. Conditions: Human immunodeficiency virus 1, MT4. The method, boiled down: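 MT-4 cells infected with wild-type HIV-1; EC50 = concentration giving 50% protection of cells from virus-induced cytopathogenicity, viability read by MTT. Triplicate samples.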
(Protection from cytopathic effect is a common read-out in antiviral testing.)

The nature of series [2]: Selectivity index, ratio of CC50 for human MT4 cells to EC50 for HIV1 cells. It is filed as toxicity, cell-based. The conditions noted are these: read-out: Ratio CC50/EC50. The method, boiled down:
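Ratio of CC50 (mock-infected MT-4 viability, MTT) to EC50 (50% protection of MT-4 cells from HIV-1 cytopathogenicity, MTT), both taken from the same parallel cell-based run.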

The nature of series [3]: Cytotoxicity against human MT4 cells by MTT method. It is filed as cell-based. The method in brief: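 Mock-infected MT-4 cells, run in parallel with the antiviral test; CC50 = concentration reducing viability by 50%, read by MTT. Triplicate samples.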
Series [4] has as its system Human immunodeficiency virus 1. As to the kind of experiment: Antiviral activity against HIV1 with reverse transcriptase K103R mutation. It is filed as functional, organism-based. The method, boiled down:
(§1)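 MT-4 cells infected with the mutant HIV-1 strain; protection from virus-induced cytopathogenicity read by MTT. EC50 is the concentration (µM) giving 50% protection. Cytotoxicity was assayed in parallel on mock-infected MT-4 cells by MTT. Triplicate samples.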

Series [5] concerns Human immunodeficiency virus 1. Description: Antiviral activity against HIV1 with reverse transcriptase Y181C mutation. It is filed as functional, organism-based. The method, boiled down:
as §1

For `COc1cccc(/N=C(\OCCN2C(=O)c3ccccc3C2=O)SS/C(=N/c2cccc(OC)c2)OCCN2C(=O)c3ccccc3C2=O)c1`, the 50% effective concentration (EC50) in series [1] turned out to be 1.3 µM. For the same compound, the selectivity ratio in series [2] is 61. Also, it took 80 µM to reach half-maximal cytotoxicity in series [3] (CC50).
In the same order, the values of `O=C1c2ccccc2C(=O)N1CCO/C(=N\c1cccc([N+](=O)[O-])c1)SS/C(=N/c1cccc([N+](=O)[O-])c1)OCCN1C(=O)c2ccccc2C1=O` are 0.7 µM, above 143 and above 100 µM.
In the case of `O=C1c2ccccc2C(=O)N1CCO/C(=N\c1ccc(C(F)(F)F)cc1)SS/C(=N/c1ccc(C(F)(F)F)cc1)OCCN1C(=O)c2ccccc2C1=O`, the EC50 in series [1] was determined as 0.1 µM. In addition, in series [2], the selectivity ratio is above 1000. Besides, in series [3], the cytotoxic concentration (CC50) was above 100 µM.
Regarding `Cc1cc(C)cc(/N=C(\OCCN2C(=O)c3ccccc3C2=O)SS/C(=N/c2cc(C)cc(C)c2)OCCN2C(=O)c3ccccc3C2=O)c1`, the EC50 in series [1] was found to be 3 µM. Moreover, in series [2], the selectivity ratio is above 33. This compound also had a half-maximal cytotoxic concentration (CC50) in series [3] above 100 µM.
On to `COc1ccc(/N=C(\OCCN2C(=O)c3ccccc3C2=O)SS/C(=N/c2ccc(OC)cc2)OCCN2C(=O)c3ccccc3C2=O)cc1`, for which the concentration giving a half-maximal response (EC50) in series [1] stood at 0.06 µM. Besides, in series [2], the selectivity ratio stood at 1500. Besides, in series [3], it took 90 µM to reach half-maximal cytotoxicity (CC50).
In the same order, the values of `O=C1c2ccccc2C(=O)N1CCO/C(=N\c1cccc2ccccc12)SS/C(=N/c1cccc2ccccc12)OCCN1C(=O)c2ccccc2C1=O` are 8 µM, above 13 and above 100 µM.
In the same order, the values of `Cc1ccc2c(c1)C(=O)N(CCO/C(=N\c1ccc(Br)cc1)SS/C(=N/c1ccc(Br)cc1)OCCN1C(=O)c3ccc(C)cc3C1=O)C2=O` are 1.3 µM, above 77 and above 100 µM.
For `O=C1c2ccccc2C(=O)N1CCO/C(=N\c1ccc(I)cc1)SS/C(=N/c1ccc(I)cc1)OCCN1C(=O)c2ccccc2C1=O`, the 50% effective concentration (EC50) in series [1] came to 0.03 µM. The selectivity ratio in series [2] was 1600. In addition, the CC50 in series [3] stood at 48 µM.
For the compound `O=C1c2ccccc2C(=O)N1CCO/C(=N\c1cc(F)ccc1F)SS/C(=N/c1cc(F)ccc1F)OCCN1C(=O)c2ccccc2C1=O`, the concentration for a half-maximal effect (EC50) in series [1] is 1.3 µM. Besides, in series [2], the selectivity ratio came out at 40. The same compound gave a CC50 in series [3] of 52 µM.
The corresponding values for `O=C1c2ccccc2C(=O)N1CCO/C(=N\c1cc(Cl)cc(Cl)c1)SS/C(=N/c1cc(Cl)cc(Cl)c1)OCCN1C(=O)c2ccccc2C1=O` are above 42 µM, below 1 and 42 µM.
Consider `Cc1cc(Br)cc(C)c1/N=C(\OCCN1C(=O)c2ccccc2C1=O)SS/C(=N/c1c(C)cc(Br)cc1C)OCCN1C(=O)c2ccccc2C1=O`, for which the EC50 in series [1] was above 100 µM. The same compound yielded a CC50 in series [3] above 100 µM.
In the case of `O=C1c2ccccc2C(=O)N1CCO/C(=N\c1c(F)cc(F)cc1F)SS/C(=N/c1c(F)cc(F)cc1F)OCCN1C(=O)c2ccccc2C1=O`, in series [1], the EC50 amounted to 1.2 µM. Also, in series [2], the selectivity ratio is 33. Half-maximal cytotoxicity in series [3] (CC50) was put at 39 µM.
Take `O=C1c2ccccc2C(=O)N1CCO/C(=N\c1ccc(Cl)c([N+](=O)[O-])c1)SS/C(=N/c1ccc(Cl)c([N+](=O)[O-])c1)OCCN1C(=O)c2ccccc2C1=O`: the concentration giving a half-maximal response (EC50) in series [1] stood at 0.07 µM. Moreover, in series [2], the selectivity ratio turned out to be 257. In addition, the 50% cytotoxic concentration (CC50) in series [3] stood at 18 µM.
As for `O=C1c2ccccc2C(=O)N1CCO/C(=N\c1ccc(F)cc1)SS/C(=N/c1ccc(F)cc1)OCCN1C(=O)c2ccccc2C1=O`, the EC50 in series [1] stood at 0.02 µM. In addition, the selectivity ratio in series [2] was 1450. The compound also registered a half-maximal cytotoxic concentration (CC50) in series [3] of 29 µM.
The corresponding values for `Cc1ccc(/N=C(\OCCN2C(=O)c3ccccc3C2=O)SS/C(=N/c2ccc(C)cc2)OCCN2C(=O)c3ccccc3C2=O)cc1` are 0.04 µM, 525 and 21 µM.
Regarding `O=C1c2ccccc2C(=O)N1CCO/C(=N\c1ccccc1Cl)SS/C(=N/c1ccccc1Cl)OCCN1C(=O)c2ccccc2C1=O`, the concentration for a half-maximal effect (EC50) in series [1] is above 9 µM. Moreover, the selectivity ratio in series [2] was below 1. This compound yielded a cytotoxic concentration (CC50) in series [3] of 9 µM.
The corresponding values for `O=C1c2ccccc2C(=O)N1CCO/C(=N\c1cccc(Cl)c1)SS/C(=N/c1cccc(Cl)c1)OCCN1C(=O)c2ccccc2C1=O` are 0.4 µM, 90 and 36 µM.
In the same order, the values of `O=C1c2ccccc2C(=O)N1CCO/C(=N\c1ccc(Cl)cc1)SS/C(=N/c1ccc(Cl)cc1)OCCN1C(=O)c2ccccc2C1=O` are 0.02 µM, 5500 and 88 µM.
Take `O=C1c2ccccc2C(=O)N1CCO/C(=N\C1CC1)SS/C(=N/C1CC1)OCCN1C(=O)c2ccccc2C1=O`: in series [1], the EC50 is above 100 µM. In series [3], this compound gave a 50% cytotoxic concentration (CC50) above 100 µM.
As to `O=C1Nc2ccc(Cl)cc2C(C#CC2CC2)(C(F)(F)F)O1` (single isomer, unassigned) [EFAVIRENZ], the EC50 amounted to 0.04 µM in series [4] and 0.01 µM in series [5].
Regarding `Cc1ccc(/N=C(\OCCN2C(=O)c3ccccc3C2=O)SS/C(=N/c2ccc(C)c(Cl)c2)OCCN2C(=O)c3ccccc3C2=O)cc1Cl`, the EC50 in series [1] was 0.2 µM. In series [2], the selectivity ratio is above 500. In series [3], this compound registered a CC50 above 100 µM.
With `O=C1c2ccccc2C(=O)N1CCCO/C(=N\c1ccc(Br)cc1)SS/C(=N/c1ccc(Br)cc1)OCCCN1C(=O)c2ccccc2C1=O`, the EC50 in series [1] was above 100 µM. Also, the 50% cytotoxic concentration (CC50) in series [3] was above 100 µM.
With `O=C1c2ccccc2C(=O)N1CCO/C(=N\c1ccc(Cl)cc1Cl)SS/C(=N/c1ccc(Cl)cc1Cl)OCCN1C(=O)c2ccccc2C1=O`, the EC50 in series [1] amounted to 4 µM. Also, the selectivity ratio in series [2] is above 25. In series [3], this compound registered a CC50 above 100 µM.
In the case of `N#Cc1ccc(/N=C(\OCCN2C(=O)c3ccccc3C2=O)SS/C(=N/c2ccc(C#N)cc2)OCCN2C(=O)c3ccccc3C2=O)cc1`, the concentration for a half-maximal effect (EC50) in series [1] is 0.1 µM. The selectivity ratio in series [2] is above 1000. The compound also yielded a half-maximal cytotoxic concentration (CC50) in series [3] above 100 µM.
As to `O=C1c2ccccc2C(=O)N1CCO/C(=N\c1ccc(Cl)c(Cl)c1)SS/C(=N/c1ccc(Cl)c(Cl)c1)OCCN1C(=O)c2ccccc2C1=O`, the EC50 in series [1] is 7 µM. For the same compound, the selectivity ratio in series [2] is above 14. Moreover, the half-maximal cytotoxic concentration (CC50) in series [3] was above 100 µM.
As for `c1ccc(CCO/C(=N\c2ccccc2)SS/C(=N/c2ccccc2)OCCc2ccccc2)cc1`, in series [1], the EC50 is 11 µM. Besides, in series [2], the selectivity ratio amounted to 6.4. In addition, in series [3], the CC50 worked out at 70 µM.
Take `O=C1c2ccccc2C(=O)N1CCO/C(=N\c1ccccc1F)SS/C(=N/c1ccccc1F)OCCN1C(=O)c2ccccc2C1=O`: in series [1], the concentration giving a half-maximal response (EC50) was determined as 1.2 µM. Further, the selectivity ratio in series [2] is 36. The midpoint of cytotoxicity in series [3], the CC50, lay at 43 µM.
Turning to `O=C1c2ccccc2C(=O)N1CCO/C(=N\c1cccc(C(F)(F)F)c1)SS/C(=N/c1cccc(C(F)(F)F)c1)OCCN1C(=O)c2ccccc2C1=O`, the EC50 in series [1] amounted to 2.3 µM. In addition, the selectivity ratio in series [2] is 9.6. In series [3], this compound returned a CC50 of 22 µM.
Take `O=C1c2ccccc2C(=O)N1CCO/C(=N\c1cccc(Cl)c1Cl)SS/C(=N/c1cccc(Cl)c1Cl)OCCN1C(=O)c2ccccc2C1=O`: the EC50 in series [1] turned out to be 18 µM. The selectivity ratio in series [2] worked out at 2.1. In series [3], the CC50 amounted to 37 µM.
For `O=C1c2ccccc2C(=O)N1CCO/C(=N\c1ccc(F)cc1F)SS/C(=N/c1ccc(F)cc1F)OCCN1C(=O)c2ccccc2C1=O`, the 50% effective concentration (EC50) in series [1] is 0.05 µM. Moreover, the selectivity ratio in series [2] amounted to 541. In addition, the half-maximal cytotoxic concentration (CC50) in series [3] turned out to be 27 µM.
Turning to `O=C1c2ccccc2C(=O)N1CCO/C(=N\c1cccc(F)c1)SS/C(=N/c1cccc(F)c1)OCCN1C(=O)c2ccccc2C1=O`, in series [1], the EC50 is 5 µM. In addition, the selectivity ratio in series [2] was determined as 7.6. The compound also showed a CC50 in series [3] of 38 µM.
The corresponding values for `O=C1c2ccccc2C(=O)N1CCO/C(=N\c1cccc(Br)c1)SS/C(=N/c1cccc(Br)c1)OCCN1C(=O)c2ccccc2C1=O` are 6 µM, 15 and 89 µM.
Take `O=C1c2ccccc2C(=O)N1CCO/C(=N\c1ccc(Cl)c(C(F)(F)F)c1)SS/C(=N/c1ccc(Cl)c(C(F)(F)F)c1)OCCN1C(=O)c2ccccc2C1=O`: in series [1], the concentration for a half-maximal effect (EC50) was found to be 28 µM. Besides, the selectivity ratio in series [2] was above 3.6. The cytotoxic concentration (CC50) in series [3] was above 100 µM.
With `Cc1ccccc1/N=C(\OCCN1C(=O)c2ccccc2C1=O)SS/C(=N/c1ccccc1C)OCCN1C(=O)c2ccccc2C1=O`, in series [1], the half-maximal effective concentration (EC50) was above 11 µM. The selectivity ratio in series [2] is below 1. In series [3], this compound returned a half-maximal cytotoxic concentration (CC50) of 11 µM.
On to `O=C1c2ccccc2C(=O)N1CCO/C(=N\c1ccccc1)SS/C(=N/c1ccccc1)OCCN1C(=O)c2ccccc2C1=O`, for which the concentration for a half-maximal effect (EC50) in series [1] came out at 0.35 µM. Further, the selectivity ratio in series [2] was 229. In addition, in series [3], the CC50 was 80 µM.
For the compound `O=C1c2ccccc2C(=O)N1CCO/C(=N\c1cc(F)cc(F)c1)SS/C(=N/c1cc(F)cc(F)c1)OCCN1C(=O)c2ccccc2C1=O`, the 50% effective concentration (EC50) in series [1] is above 37 µM. For the same compound, the selectivity ratio in series [2] was below 1. It took 37 µM to reach half-maximal cytotoxicity in series [3] (CC50).
In the same order, the values of `CC(=O)c1ccc(/N=C(\OCCN2C(=O)c3ccccc3C2=O)SS/C(=N/c2ccc(C(C)=O)cc2)OCCN2C(=O)c3ccccc3C2=O)cc1` are 24 µM, above 4.2 and above 100 µM.
In the same order, the values of `O=C1c2ccccc2C(=O)N1CCO/C(=N\Cc1ccccc1)SS/C(=N/Cc1ccccc1)OCCN1C(=O)c2ccccc2C1=O` are 7 µM, above 14 and above 100 µM.
`O=C1c2ccccc2C(=O)N1CCO/C(=N\c1cc(Cl)ccc1Cl)SS/C(=N/c1cc(Cl)ccc1Cl)OCCN1C(=O)c2ccccc2C1=O`: the EC50 in series [1] is above 100 µM. The same compound had a CC50 in series [3] above 100 µM.

Usually EC50 stands for the concentration needed to bring the measured effect to its halfway point. One may read the CC50 as the concentration at which the toxic effect on the cells reaches its halfway point.
